Laboratory results reported in article PMC3870048 (Pharmaceutical research, 2013).
Converted amounts (≈) assume the structure as drawn. Read-outs that look alike come from different tables or passages of the source.

Columns and labels:
[1] = in 43% PG, 43% ethanol containing solution; data previously reported; cited from earlier work
[2] = In vitro diffusion studies across microneedle-treated skin; assay type: in vitro ADME, Yucatan miniature pig; conditions: skin at end of 48 h diffusion experiment
In short: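 Yucatan minipig skin, dermatomed 1.4-1.8 mm, pierced 20 times with a 5-needle array (100 pores per 0.95 cm2 area). Flow-through cells held at 32°C. Donor: 250 μl of excess drug in 0.3 M acetate pH 5.0 with 10% PG. Receiver: pH 7.4 water with 20% ethanol, 1.5 ml/h. At 48 h the permeation area was minced and extracted overnight in 10 ml ACN at 32°C, then analysed by HPLC; n≥3.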

[3] = earlier proof of concept study; cited from earlier work
[4] = Stability of codrugs in 0.3 M acetate buffer pH 5.0 at 32°C; assay type: physicochemical; conditions: 0.3 M acetate buffer pH 5.0, 32°C
In short: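 Codrug was predissolved in ACN and spiked into prewarmed buffer (<1% ACN). 100 μl aliquots were taken at intervals, quenched with 900 μl ACN and held at -80°C. Analysis was by C18 HPLC-UV with ACN:acidic aqueous (70:30, pH 3.0) mobile phase and standards of 100–10,000 ng/ml. Data were fit to pseudo first-order kinetics; triplicate.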

[5] = Donor solution solubility determination; assay type: physicochemical; conditions: saturation solubility in 0.3 M acetate buffer pH 5.0 containing 10% propylene glycol, 32°C

For `O=C(Cc1ccccc1Nc1c(Cl)cccc1Cl)Oc1ccc2c3c1O[C@H]1C(=O)CC[C@@]4(O)[C@@H](C2)N(CC2CC2)CC[C@]314` [Codrug I], the Solubility [1] is given as 7.23 mM (≈ 4480 µg/mL), the “NTX and DIC (parent drugs) in the skin” value [2] is given as “quantifiable” and the formulation half-life [3] is given as 96 to 120 h. For the same compound, the “Pseudo first order rate constant (k)” value [4] was 0.0803 days ^−1 and the “Stability (approx. half-life)” value [4] was 8.72 ± 1.05 days.

With `O=C(Cc1ccccc1Nc1c(Cl)cccc1Cl)O[C@@H]1CC[C@@]2(O)[C@H]3Cc4ccc(O)c5c4[C@@]2(CCN3CC2CC2)[C@H]1O5` [Codrug II] the “Pseudo first order rate constant (k)” value [4] was 0.0052 days ^−1 and the “Stability (approx. half-life)” value [4] was 130.88 ± 4.94 days.

In the case of `Cl.O=C(Cc1ccccc1Nc1c(Cl)cccc1Cl)Oc1ccc2c3c1O[C@H]1C(=O)CC[C@@]4(O)[C@@H](C2)N(CC2CC2)CC[C@]314` [Codrug I (hydrochloride salt)], the Solubility [5] was 83.8 ± 15.4 mM.
